Test results: ChEMBL document CHEMBL4257512, “Synthesis and antiplasmodial activity of purine-based C-nucleoside analogues” (Medchemcomm, 2018)

Tests used:
Plasmodium falciparum [1] = experiment: Antiplasmodial activity against chloroquine-resistant Plasmodium falciparum K1 asynchronous cultures infected in human erythrocytes measured after 72 hrs by SYBR Green1 dye based fluorescence assay; type: functional, organism-based; conditions: K1, 72 h
How it was run: (§1)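 Parasites kept in human erythrocytes at 5% hematocrit in RPMI-1640 (HEPES) with 0.5% AlbuMaxII, 0.2% glucose, 0.2% bicarbonate, 15 µM hypoxanthine, 37 °C, CO₂. Two-fold serial dilutions spanning 5 µM to 78 nM were applied to asynchronous cultures at 0.8-1% parasitaemia, 1% haematocrit, for 72 h. SYBR Green I lysis buffer was added for 2 h, with fluorescence read at Ex 485/Em 535 nm. IC50 was derived from DNA signal against drug-free controls.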

[2] = Selectivity index, ratio of CC50 for African green monkey Vero cells to IC50 for chloroquine-sensitive Plasmodium falciparum 3D7 asynchronous cultures infected in human erythrocytes; type: toxicity, cell-based; conditions: read-out: Ratio CC50/IC50
[3] = Selectivity index, ratio of CC50 for African green monkey Vero cells to IC50 for chloroquine-resistant Plasmodium falciparum K1 asynchronous cultures infected in human erythrocytes; type: toxicity, cell-based; conditions: read-out: Ratio CC50/IC50
[4] = Cytotoxicity against African green monkey Vero cells after 3 days by resazurin dye based fluorescence assay; type: cell-based; conditions: chlorocebus sabaeus
How it was run: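 VERO kidney cells kept in MEM with 15% FBS, 5% CO₂, 37 °C. Cells exposed to serial compound dilutions for three days. Then 10% resazurin added as viability marker. Fluorescence read at Ex 530 ± 25 nm / Em 590 ± 25 nm. Median cytotoxic concentration (CC₅₀) calculated from readings.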

Plasmodium falciparum [5] = experiment: Antiplasmodial activity against chloroquine-sensitive Plasmodium falciparum 3D7 asynchronous cultures infected in human erythrocytes measured after 72 hrs by SYBR Green1 dye based fluorescence assay; type: functional, organism-based; conditions: 3D7, 72 h; how it was run: as §1
[6] = Resistance index, ratio of IC50 for chloroquine-resistant Plasmodium falciparum K1 asynchronous cultures infected in human erythrocytes to IC50 for chloroquine-sensitive Plasmodium falciparum 3D7 asynchronous cultures infected in human erythrocytes; type: functional
Plasmodium falciparum [7] = experiment: Growth inhibition of Plasmodium falciparum ITG2 infected in human erythrocytes assessed as reduction in [3H]-isoleucine incorporation pretreated for 24 hrs followed by [3H]-isoleucine addition and measured after 18 hrs by liquid scintillation counting method; type: functional, organism-based
Plasmodium falciparum [8] = experiment: Growth inhibition of Plasmodium falciparum D6 infected in human erythrocytes assessed as reduction in [3H]-isoleucine incorporation pretreated for 24 hrs followed by [3H]-isoleucine addition and measured after 18 hrs by liquid scintillation counting method; type: functional, organism-based

| Structure (SMILES) | IC50 (Plasmodium falciparum [1]) [µM] | selectivity ratio [2] | selectivity ratio [3] | CC50 at 72 h [4] [µM] | IC50 (Plasmodium falciparum [5]) [µM] | Ratio IC50 [6] | IC50 (Plasmodium falciparum [7]) [nM] | IC50 (Plasmodium falciparum [8]) [nM] |
| --- | --- | --- | --- | --- | --- | --- | --- | --- |
| COC(=O)C[C@H]([C@H]1O[C@@H]2OC(C)(C)O[C@@H]2[C@H]1OCc1ccccc1)n1cnc2c(N)ncnc21 | 4.09 | 20.9 | 21.1 | 86.3 | 4.12 | 0.99 | – | – |
| CC1(C)O[C@H]2O[C@H]([C@H](CCO)n3cnc4c(N)ncnc43)[C@H](OCc3ccccc3)[C@H]2O1 | 4.99 | 22.5 | 19.5 | 97.1 | 4.31 | 1.15 | – | – |
| CCOC(=O)C[C@H]([C@H]1O[C@@H]2OC(C)(C)O[C@@H]2[C@H]1Oc1ccccc1[N+](=O)[O-])n1cnc2c(N)ncnc21 | 4.25 | 28.1 | 28 | 119 | 4.24 | 1 | – | – |
| CCCCCCCCCCCCNc1ncnc2c1ncn2[C@@H](CC(=O)OCC)[C@H]1O[C@@H]2OC(C)(C)O[C@@H]2[C@H]1OCc1ccccc1 | 1.13 | 92.6 | 72.1 | 81.5 | 0.88 | 1.28 | – | – |
| CCOC(=O)C[C@@H]([C@H]1O[C@@H]2OC(C)(C)O[C@@H]2[C@H]1OCc1ccccc1)n1cnc2c(NCc3ccccc3)ncnc21 | 1.14 | 35.7 | 50.4 | 57.5 | 1.61 | 0.7 | – | – |
| CCOC(=O)C[C@H]([C@H]1O[C@@H]2OC(C)(C)O[C@@H]2[C@H]1OCc1ccccc1)n1cnc2c(NCc3ccccc3)ncnc21 | 2.27 | 14.8 | 23.5 | 53.3 | 3.6 | 0.63 | – | – |
| CCCCCCCCCCCCNc1ncnc2c1ncn2[C@H](CC(=O)OCC)[C@H]1O[C@@H]2OC(C)(C)O[C@@H]2[C@H]1OCc1ccccc1 | 2.57 | 44.5 | 17.5 | 45 | 1.01 | 2.54 | – | – |
| CC1(C)O[C@H]2O[C@H]([C@@H](CCO)n3cnc4c(N)ncnc43)[C@H](Oc3ccccc3[N+](=O)[O-])[C@H]2O1 | 2.37 | 11.5 | 12.7 | 51.8 | 3.13 | 0.9 | – | – |
| CC1(C)O[C@H]2O[C@H]([C@H](CCO)n3cnc4c(NCc5ccccc5)ncnc43)[C@H](OCc3ccccc3)[C@H]2O1 | 4.44 | 19.6 | 25.8 | 61.2 | 3.99 | 0.75 | – | – |
| CC(O)c1ccc(-n2cnc3c(N)ncnc32)cc1 (stereo not given) | – | – | – | – | > 5 | – | – | – |
| COC(=O)C[C@@H]([C@H]1O[C@@H]2OC(C)(C)O[C@@H]2[C@H]1OCc1ccccc1)n1cnc2c(N)ncnc21 | 4.79 | 15.4 | 14.3 | 68.4 | 4.44 | 1.07 | – | – |
| CC1(C)O[C@H]2O[C@H]([C@H](CCO)n3cnc4c(N)ncnc43)[C@H](Oc3ccccc3[N+](=O)[O-])[C@H]2O1 | 4.7 | 37.1 | 33.3 | 148 | 3.62 | 1.11 | – | – |
| CCOC(=O)C[C@@H]([C@H]1O[C@@H]2OC(C)(C)O[C@@H]2[C@H]1Oc1ccccc1[N+](=O)[O-])n1cnc2c(N)ncnc21 | 4.93 | 27.1 | 19.5 | 96.3 | 3.56 | 1.38 | – | – |
| CC(=O)c1ccc(-n2cnc3c(N)ncnc32)cc1 | – | – | – | – | > 5 | – | – | – |
| CC1(C)O[C@H]2O[C@H]([C@H](CCO)n3cnc4c(N)ncnc43)[C@@H](OCc3ccccc3)[C@H]2O1 | 4.09 | 40.9 | 31.5 | 148 | 4.52 | 1.29 | – | – |
| CN(C/C=C/CN)C[C@H]1O[C@@H](n2cnc3c(N)ncnc32)[C@H](O)[C@@H]1O | – | – | – | – | – | – | 2000 to 3000 | 2000 to 3000 |
| CC1(C)O[C@H]2O[C@H]([C@H](CC(=O)O)n3cnc4c(N)ncnc43)[C@H](Oc3ccccc3N)[C@H]2O1 | 3.72 | 13.9 | 18 | 67.1 | 4.82 | – | – | – |
| CCOC(=O)CCn1cnc2c(N)ncnc21 | – | – | – | – | > 5 | – | – | – |
| CCOC(=O)C[C@@H]([C@H]1O[C@@H]2OC(C)(C)O[C@@H]2[C@H]1Oc1ccccc1N)n1cnc2c(N)ncnc21 | > 5 | 20.1 | < 17.9 | 89.7 | 4.47 | >1.11 | – | – |
| CC1(C)O[C@H]2O[C@H]([C@@H](CCO)n3cnc4c(NCc5ccccc5)ncnc43)[C@H](OCc3ccccc3)[C@H]2O1 | 4.99 | 18.2 | 15 | 74.9 | 4.11 | 1.21 | – | – |
